Results from ChEMBL document CHEMBL4765333, “Novel NO-releasing scopoletin derivatives induce cell death via mitochondrial apoptosis pathway and cell cycle arrest” (Eur J Med Chem, 2020).
The source made the active and inactive calls. The rule behind the calls is not given here.

Tests used:
MDA-MB-23 = assay: Inhibition of colony formation in human MDA-MB-231 cells incubated for 24 hrs followed by culturing in fresh medium for 10 days by crystal violet staining based assay; type: functional, cell-based; settings: dose 0.25-1 µM
In short: (§1)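 MDA-MB-231 seeded at 1.5×10^3 cells/well, 24 h attachment, then 24 h exposure to compound (0.25, 0.5, 1 µM) or DMSO; fresh medium for a further 10 days. Fixed in 4% paraformaldehyde 0.5 h at 4°C, crystal violet stained, dye dissolved in DMSO and absorbance read at 590 nm; performed three times.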

MDA-MB-231 [1] = assay: Antiproliferative activity against human MDA-MB-231 cells assessed as inhibition of cell proliferation rate at 4 uM pretreated with 40 uM NO scavenger, hemoglobin for 2 hrs followed by addition of compound and measured after 48 hrs by MTT assay; type: functional
In short: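 MDA-MB-231 cells pretreated 2 h with the NO scavenger hemoglobin (2.5, 5, 10, 20, 40 µM), then given compound at 4 µM for a further 48 h. Inhibition rate read by MTT assay; mean ± SD, n = 3.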

MDA-MB-231 [2] = assay: Induction of intracellular reactive oxygen species generation in human MDA-MB-231 cells at 2 uM measured after 24 hrs by DCFH-DA staining based flow cytometry analysis relative to control; type: functional
In short: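 MDA-MB-231 cells at 2×10^5 cells/well, grown 24 h, exposed 24 h to compound (1, 1.5, 2 µM) or DMSO control. Cells then took up DCFH-DA for 30 min at 37°C in the dark, were PBS-washed, resuspended in serum-free medium and analysed by flow cytometry. Relative DCF level vs control; mean ± SD, n = 3.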

MDA-MB-231 [3] = assay: Induction of apoptosis in human MDA-MB-231 cells assessed as late apoptotic cells at 3 uM after 24 hrs by Annexin V/propidium iodide based flow cytometric analysis (reference value: 0.038%); type: functional
In short: (§2)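 MDA-MB-231 cells (2×10^5/well) attached 24 h, then treated 24 h with 1, 1.5, 2 or 3 µM, DMSO as control. Cells harvested, PBS-washed, resuspended in binding buffer, stained with Annexin V and PI for 30 min at 37°C in the dark, and analysed by flow cytometry for quadrant percentages; three experiments.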

MDA-MB-231 [4] = assay: Induction of apoptosis in human MDA-MB-231 cells assessed as necrotic cells at 2 uM after 24 hrs by Annexin V/propidium iodide based flow cytometric analysis (reference value: 0.019%); type: functional; in short: as §2
L02 = assay: Cytotoxicity against human L02 cells assessed as reduction in cell viability measured after 48 hrs by MTT assay; type: cell-based; settings: L02, 48 h
In short: (§3)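 Cells seeded at ~5,000/well, grown 24 h to partial monolayer, then exposed 48 h at 37°C, 5% CO2 to 0.5, 1, 2, 4, 10 and 20 µM (DMSO ≤0.1%). MTT final 0.5 mg/ml for 4 h, formazan dissolved in DMSO, A570. Survival expressed as % of untreated control; IC50 from dose-response curves; three independent experiments. MDA-MB-231, MCF-7, HepG2 in DMEM; A549 and LO-2 in RPMI-1640; 10% FBS.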

MDA-MB-231 [5] = assay: Inhibition of colony formation in human MDA-MB-231 cells assessed as fewer and smaller colonies at 0.5 to 1 uM incubated for 24 hrs followed by culturing in fresh medium for 10 days by crystal violet staining based assay; type: functional, cell-based; settings: dose 0.5-1 µM; in short: as §1
MDA-MB-231 [6] = assay: Induction of apoptosis in human MDA-MB-231 cells assessed as necrotic cell at 1 uM after 24 hrs by Annexin V/propidium iodide staining based flow cytometric analysis (reference value: 0.019%); type: functional; in short: as §2
MDA-MB-231 [7] = assay: Inhibition of colony formation in human MDA-MB-231 cells at 0.25 uM incubated for 24 hrs followed by culturing in fresh medium for 10 days by crystal violet staining based assay; type: functional, cell-based; in short: as §1
MDA-MB-231 [8] = assay: Induction of apoptosis in human MDA-MB-231 cells assessed as necrotic cells at 3 uM after 24 hrs by Annexin V/propidium iodide based flow cytometric analysis (reference value: 0.019%); type: functional; in short: as §2
MDA-MB-231 [9] = assay: Induction of apoptosis in human MDA-MB-231 cells assessed as late apoptotic cells at 2 uM after 24 hrs by Annexin V/propidium iodide based flow cytometric analysis (reference value: 0.038%); type: functional; in short: as §2
MCF7 = assay: Anticancer activity against human MCF7 cells assessed as inhibition of cell proliferation measured after 48 hrs by MTT assay; type: functional, cell-based; settings: MCF7, 48 h; in short: as §3
MDA-MB-231 [10] = assay: Induction of apoptosis in human MDA-MB-231 cells assessed as early apoptotic cells at 3 uM after 24 hrs by Annexin V/propidium iodide based flow cytometric analysis (reference value: 0.94%); type: functional; in short: as §2
MDA-MB-231 [11] = assay: Induction of mitochondrial membrane potential depolarization in human MDA-MB-231 cells assessed as proportion of cells with hyperpolarized MMP at 1.5 uM incubated for 18 hrs by JC-1 staining based flow cytometry (reference value: 98.4%); type: functional
MDA-MB-231 [12] = assay: Induction of apoptosis in human MDA-MB-231 cells assessed as viable cells at 2 uM after 24 hrs by Annexin V/propidium iodide based flow cytometric analysis (reference value: 99%); type: functional; settings: read-out: Activity; in short: as §2
[13] = (§4) Induction of intracellular reactive oxygen species generation in human MDA-MB-231 cells assessed as proportion of FL1-H positive cells at 1.5 uM measured after 24 hrs by DCFH-DA staining based flow cytometry analysis (reference value: 47.8%); type: functional, MDA-MB-23
[14] = Induction of intracellular reactive oxygen species generation in human MDA-MB-231 cells assessed as proportion of FL1-H negative cells at 2 uM measured after 24 hrs by DCFH-DA staining based flow cytometry analysis (reference value: 52.2%); type: functional, MDA-MB-23
MDA-MB-231 [15] = assay: Induction of cell cycle arrest in human MDA-MB-231 cells assessed as accumulation at S phase at 1.5 uM measured after 24 hrs by propidium iodide staining based flow cytometric method (reference value: 36.25%); type: functional
MDA-MB-231 [16] = assay: Induction of apoptosis in human MDA-MB-231 cells assessed as increase in cleaved caspase-9 protein expression incubated for 8 hrs by Western blot analysis; type: functional, cell-based; settings: dose 1.5-6 µM
In short: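 MDA-MB-231 cells (8×10^5 per 60 mm dish) attached 24 h, then exposed 8 h to 1.5, 3 or 6 µM, DMSO as control. Lysates quantified by BCA; 30 µg protein run on 4–20% SDS-PAGE, transferred to PVDF, probed for Bcl-2, Bax, Bad, cleaved caspase-9, cleaved caspase-3 and PARP, with ECL detection. Densitometric relative levels; three experiments.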

[17] = as §4, with “2” for “1.5”, “uM pretreated with ROS scavenger, NAC for 2 hrs prior to incubation with compound and” for “uM”; type: functional, MDA-MB-23
In short: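 MDA-MB-231 seeded at 2×10^5 cells/well, grown 24 h, pretreated with NAC (2.5 mM) for 2 h, then given 2 µM compound for 24 h. Cells loaded with DCFH-DA 30 min at 37°C in the dark, washed in PBS, resuspended in serum-free medium and read by flow cytometry; three independent experiments.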

IC50 (MCF7): 1.91 µM
Compound: COc1cc2cc(N)c(=O)oc2cc1OCCCOc1no[n+]([O-])c1S(=O)(=O)c1ccccc1
inhibition (MDA-MB-23): Dose-dependent effect | inhibition at 4 µM (MDA-MB-231 [1]): 39.5% | fold change (FC) (MDA-MB-231 [2]): 2.16 | Activity (MDA-MB-231 [3]): 20.5% | Activity (MDA-MB-231 [4]): 0.2% | IC50 (L02): 9.16 µM | inhibition (MDA-MB-231 [5]): Active | Activity (MDA-MB-231 [6]): 0.21% | inhibition (MDA-MB-231 [7]): Active | Activity (MDA-MB-231 [8]): 0.31% | Activity (MDA-MB-231 [9]): 15.8% | Activity (MDA-MB-231 [10]): 13.6% | Activity (MDA-MB-231 [11]): 81.4% | viability at 2 µM (MDA-MB-231 [12]): 71.1% | Activity [13]: 82.7% | Activity [14]: 11.2% | Activity (MDA-MB-231 [15]): 22.92% | Activity (MDA-MB-231 [16]): Dose-dependent effect | Activity [17]: 51%
